Data: ChEMBL document CHEMBL1833793 (Bioorg Med Chem Lett, 2011)

Tests used:
[1] = Plasma clearance in mouse at 1 mg/kg, iv and 2 mg/kg, po by HPLC analysis; type: ADME, organism-based
[2] = biological target: Voltage-gated inwardly rectifying potassium channel KCNH2 (Homo sapiens, UniProt Q12809); assay: Inhibition of human ERG by patch-clamp assay
[3] = Plasma protein binding in rat; type: ADME, cell-free; details: read-out: PPB (converted)
[4] = Apparent permeability from apical to basolateral side of the human Caco2 cells; type: ADME, cell-based; details: Caco-2
[5] = biological target: 5-hydroxytryptamine receptor 2B (Homo sapiens, UniProt P41595); assay: Binding affinity to human 5HT2B receptor
Chain of 5-hydroxytryptamine receptor 2B (P41595 whole entry): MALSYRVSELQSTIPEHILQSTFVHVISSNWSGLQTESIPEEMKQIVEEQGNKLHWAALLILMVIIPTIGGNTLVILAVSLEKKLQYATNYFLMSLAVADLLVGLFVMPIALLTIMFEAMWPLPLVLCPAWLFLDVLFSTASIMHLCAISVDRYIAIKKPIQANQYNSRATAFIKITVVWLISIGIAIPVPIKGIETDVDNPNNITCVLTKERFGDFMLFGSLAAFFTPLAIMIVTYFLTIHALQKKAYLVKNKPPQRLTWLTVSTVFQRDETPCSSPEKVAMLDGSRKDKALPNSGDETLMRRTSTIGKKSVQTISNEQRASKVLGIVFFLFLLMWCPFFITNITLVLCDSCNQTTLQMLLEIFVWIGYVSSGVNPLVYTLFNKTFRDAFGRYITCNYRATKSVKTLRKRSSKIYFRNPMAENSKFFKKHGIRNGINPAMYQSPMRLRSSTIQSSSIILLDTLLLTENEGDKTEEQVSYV

[6] = biological target: T1, 5-hydroxytryptamine receptor 1A (Homo sapiens, UniProt P08908); assay: Binding affinity to human 5HT1A receptor
T1 sequence (P08908 whole entry): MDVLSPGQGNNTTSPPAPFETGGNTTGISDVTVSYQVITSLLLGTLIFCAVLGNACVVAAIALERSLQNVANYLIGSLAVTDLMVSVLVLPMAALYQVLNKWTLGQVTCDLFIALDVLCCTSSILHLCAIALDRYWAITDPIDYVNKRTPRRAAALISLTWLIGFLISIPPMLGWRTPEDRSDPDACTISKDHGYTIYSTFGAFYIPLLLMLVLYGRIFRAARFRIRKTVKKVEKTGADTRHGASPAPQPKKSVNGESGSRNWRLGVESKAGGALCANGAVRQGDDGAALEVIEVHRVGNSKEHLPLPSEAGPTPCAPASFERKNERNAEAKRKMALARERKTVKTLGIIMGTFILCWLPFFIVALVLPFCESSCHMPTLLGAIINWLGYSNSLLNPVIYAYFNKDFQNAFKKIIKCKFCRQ

[7] = Plasma concentration in cPP-induced feeding rat model at 3 mg/kg, po after 6 hrs; type: ADME, organism-based; set-up: dose 3 mg/kg, route oral
Procedure, shortened: (§1)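 Satellite rats (n = 2/dose per week), cannulated in the lateral cerebral ventricle for the feeding study, dosed orally at 3, 10 or 30 mg/kg as a suspension in 20% HP-β-cyclodextrin. Plasma was sampled 1, 2, 4, 6 or 24 h after dosing, alongside i.c.v. cPP (0.6 nmol) feeding tests. Values are given as mean with SD.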

[8] = biological target: T2, Neuropeptide Y receptor type 5 (Homo sapiens, UniProt Q15761); assay: Antagonist activity at human NPY5 receptor assessed as calcium mobilization by FLIPR assay; type: functional
T2 sequence (Q15761 whole entry): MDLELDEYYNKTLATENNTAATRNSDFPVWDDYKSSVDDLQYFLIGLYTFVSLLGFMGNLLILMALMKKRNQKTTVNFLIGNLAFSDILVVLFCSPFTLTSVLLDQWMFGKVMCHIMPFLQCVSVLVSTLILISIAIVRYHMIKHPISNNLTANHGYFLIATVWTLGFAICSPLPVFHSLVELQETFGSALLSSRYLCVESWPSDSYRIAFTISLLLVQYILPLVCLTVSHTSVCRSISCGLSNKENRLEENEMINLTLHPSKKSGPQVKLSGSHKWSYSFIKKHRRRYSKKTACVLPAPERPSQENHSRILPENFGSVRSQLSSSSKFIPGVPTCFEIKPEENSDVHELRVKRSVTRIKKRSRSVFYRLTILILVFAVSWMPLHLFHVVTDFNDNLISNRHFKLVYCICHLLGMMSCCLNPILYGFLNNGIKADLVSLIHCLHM

[9] = Plasma concentration in cPP-induced feeding rat model at 3 mg/kg, po after 4 hrs; type: ADME, organism-based; set-up: dose 3 mg/kg, route oral; procedure, shortened: as §1
[10] = Half life in Sprague-Dawley rat at 1 mg/kg, iv and 2 mg/kg, po by HPLC analysis; type: ADME, organism-based; details: in vivo
Procedure, shortened: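 Cannulated (jugular and carotid) male Sprague-Dawley rats, 200–250 g, n = 2; 1 mg/kg iv and 2 mg/kg po crossover after 24 h washout; dosed in 20% β-cyclodextrin pH-adjusted with methanesulfonic acid; 12 serial blood samples over 24 h; plasma by LC-MS/MS; noncompartmental analysis.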

[11] = Plasma concentration in cPP-induced feeding rat model at 30 mg/kg, po after 6 hrs; type: ADME, organism-based; set-up: dose 30 mg/kg, route oral; procedure, shortened: as §1
Cytochrome P450 2D6 = Cytochrome P450 2D6 (Homo sapiens, UniProt P10635); assay: Inhibition of CYP2D6; type: ADME
Chain of Cytochrome P450 2D6 (P10635 whole entry): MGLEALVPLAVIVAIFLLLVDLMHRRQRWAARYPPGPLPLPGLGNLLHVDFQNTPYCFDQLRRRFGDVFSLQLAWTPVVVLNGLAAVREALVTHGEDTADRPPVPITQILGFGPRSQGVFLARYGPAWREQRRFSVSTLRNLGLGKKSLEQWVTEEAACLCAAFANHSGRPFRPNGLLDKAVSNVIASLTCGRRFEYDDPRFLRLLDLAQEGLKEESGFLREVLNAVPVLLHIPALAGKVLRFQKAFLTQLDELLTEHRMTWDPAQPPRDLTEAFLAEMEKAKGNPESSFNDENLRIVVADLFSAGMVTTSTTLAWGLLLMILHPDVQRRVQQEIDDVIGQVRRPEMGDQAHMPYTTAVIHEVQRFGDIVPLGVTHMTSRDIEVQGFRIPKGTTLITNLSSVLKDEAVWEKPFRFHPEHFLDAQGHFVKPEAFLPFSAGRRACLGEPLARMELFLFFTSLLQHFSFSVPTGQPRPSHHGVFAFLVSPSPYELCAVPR

Brain = assay: Free drug level in brain of cPP-induced feeding rat model; type: ADME, tissue-based; details: in vivo
[12] = Plasma protein binding in human; type: ADME, cell-free; details: read-out: PPB (converted)
Liver microsomes [13] = assay: Intrinsic clearance in rat liver microsome; type: ADME
[14] = Oral bioavailability in Sprague-Dawley rat at 2 mg/kg by HPLC analysis; type: ADME, organism-based; details: in vivo
Procedure, shortened: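 Male Sprague-Dawley rats (200–250 g, n = 2) with jugular and carotid cannulae, dosed 1 mg/kg iv and 2 mg/kg po in crossover after 24 h washout. Vehicle was 20% beta cyclodextrin, pH adjusted with methanesulfonic acid to give a solution. Automated serial blood sampling took 12 time points over 24 h. Plasma was quantified by HPLC-MS/MS, with noncompartmental analysis.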

Liver microsomes [15] = assay: Intrinsic clearance in human liver microsome; type: ADME
[16] = biological target: T3, Neuropeptide Y receptor type 5 (Rattus norvegicus, UniProt Q63634); assay: Antagonist activity at rat NPY5 receptor; type: functional
T3 sequence (Q63634 whole entry): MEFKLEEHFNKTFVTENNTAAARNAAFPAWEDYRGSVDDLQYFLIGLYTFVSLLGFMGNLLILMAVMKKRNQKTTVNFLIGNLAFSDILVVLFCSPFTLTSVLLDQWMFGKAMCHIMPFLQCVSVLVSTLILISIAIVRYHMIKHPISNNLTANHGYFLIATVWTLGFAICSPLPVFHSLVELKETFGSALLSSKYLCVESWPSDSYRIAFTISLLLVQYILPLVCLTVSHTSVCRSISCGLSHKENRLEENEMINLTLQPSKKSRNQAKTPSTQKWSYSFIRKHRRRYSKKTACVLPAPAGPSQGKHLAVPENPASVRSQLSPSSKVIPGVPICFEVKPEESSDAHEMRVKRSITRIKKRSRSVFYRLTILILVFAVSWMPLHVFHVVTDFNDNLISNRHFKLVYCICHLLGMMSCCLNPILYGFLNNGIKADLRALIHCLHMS

[17] = Drug uptake in brain of cPP-induced feeding rat model at 3 mg/kg, po after 6 hrs; type: ADME, organism-based; set-up: dose 3 mg/kg, route oral; details: read-out: Drug uptake
Procedure, shortened: (§2)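 Satellite rats (n = 2/dose) sampled each week alongside the cPP feeding test; Lu-series dosed po at 3, 10 or 30 mg/kg as suspension in 20% HP-β-cyclodextrin; plasma (ng/mL) and brain tissue (ng/g) levels taken at 1, 2, 4, 6 and 24 h post-dose; mean ± SD reported.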

[18] = Drug uptake in brain of cPP-induced feeding rat model at 30 mg/kg, po after 1 hr; type: ADME, organism-based; set-up: dose 30 mg/kg, route oral; details: read-out: Drug uptake; procedure, shortened: as §2
Cytochrome P450 2C19 = Cytochrome P450 2C19 (Homo sapiens, UniProt P33261); assay: Inhibition of CYP2C19; type: ADME
Chain of Cytochrome P450 2C19 (P33261 whole entry): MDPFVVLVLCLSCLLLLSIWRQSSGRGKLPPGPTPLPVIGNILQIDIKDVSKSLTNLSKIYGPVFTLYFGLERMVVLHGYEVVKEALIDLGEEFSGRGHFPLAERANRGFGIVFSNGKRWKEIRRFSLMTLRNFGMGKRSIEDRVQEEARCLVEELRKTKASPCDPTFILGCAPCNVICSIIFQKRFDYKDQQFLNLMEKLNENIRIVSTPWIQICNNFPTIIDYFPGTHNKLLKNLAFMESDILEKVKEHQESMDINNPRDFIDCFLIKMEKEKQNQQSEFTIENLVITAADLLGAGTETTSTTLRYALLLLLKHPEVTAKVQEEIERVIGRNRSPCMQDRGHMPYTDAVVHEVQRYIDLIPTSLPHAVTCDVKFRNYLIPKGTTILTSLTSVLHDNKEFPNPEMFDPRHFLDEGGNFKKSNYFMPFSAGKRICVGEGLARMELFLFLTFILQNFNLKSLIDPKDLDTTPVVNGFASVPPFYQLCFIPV

[19] = Drug uptake in brain of cPP-induced feeding rat model at 10 mg/kg, po after 2 hrs; type: ADME, organism-based; set-up: dose 10 mg/kg, route oral; details: read-out: Drug uptake; procedure, shortened: as §2

Chain of Voltage-gated inwardly rectifying potassium channel KCNH2 (Q12809 whole entry): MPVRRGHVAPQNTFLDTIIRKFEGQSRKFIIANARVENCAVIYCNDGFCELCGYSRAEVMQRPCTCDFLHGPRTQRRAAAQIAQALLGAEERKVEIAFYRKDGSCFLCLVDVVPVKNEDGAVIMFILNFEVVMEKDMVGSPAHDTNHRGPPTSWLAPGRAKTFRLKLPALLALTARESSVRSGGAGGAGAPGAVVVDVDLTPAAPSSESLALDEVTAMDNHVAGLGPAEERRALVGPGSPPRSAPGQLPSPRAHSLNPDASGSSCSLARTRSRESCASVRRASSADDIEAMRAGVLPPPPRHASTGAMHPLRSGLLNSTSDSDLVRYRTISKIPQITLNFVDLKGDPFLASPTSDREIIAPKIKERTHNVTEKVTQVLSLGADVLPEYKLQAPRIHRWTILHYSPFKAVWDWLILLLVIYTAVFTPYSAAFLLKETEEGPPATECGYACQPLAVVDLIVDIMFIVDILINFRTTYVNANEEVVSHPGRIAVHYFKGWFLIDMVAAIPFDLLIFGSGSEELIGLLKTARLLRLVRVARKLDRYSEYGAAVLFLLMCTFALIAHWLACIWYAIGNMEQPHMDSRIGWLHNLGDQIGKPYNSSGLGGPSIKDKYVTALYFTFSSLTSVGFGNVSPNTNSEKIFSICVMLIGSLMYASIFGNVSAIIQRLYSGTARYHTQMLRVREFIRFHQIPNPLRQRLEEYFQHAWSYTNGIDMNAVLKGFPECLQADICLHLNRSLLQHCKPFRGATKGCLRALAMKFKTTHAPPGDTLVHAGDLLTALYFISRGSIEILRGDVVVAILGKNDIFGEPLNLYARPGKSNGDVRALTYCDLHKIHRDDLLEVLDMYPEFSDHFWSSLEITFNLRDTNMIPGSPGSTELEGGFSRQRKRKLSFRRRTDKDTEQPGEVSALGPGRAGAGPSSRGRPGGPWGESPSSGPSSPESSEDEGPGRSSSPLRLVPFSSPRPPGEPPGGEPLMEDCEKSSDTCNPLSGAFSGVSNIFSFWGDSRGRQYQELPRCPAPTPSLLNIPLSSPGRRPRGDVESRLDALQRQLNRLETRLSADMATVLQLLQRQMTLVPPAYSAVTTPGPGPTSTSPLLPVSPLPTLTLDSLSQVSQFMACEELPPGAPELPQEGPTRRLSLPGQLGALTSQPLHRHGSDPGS

clearance [1]: 5 mL/min/kg
fraction unbound [3]: 0.006
Papp A→B [4]: 36.7 ×10⁻⁶ cm/s
Ki [5]: 245 nM
Ki [6]: 478 nM
concentration at 6 h [7]: 30 ng/mL
IC50 [8]: 1.8 nM
concentration at 4 h [9]: 52 ng/mL
half-life [10]: 6.3 h
concentration at 6 h [11]: 181 ng/mL
IC50 (Cytochrome P450 2D6): > 10000 nM
Drug uptake (Brain): 0.4 nM
fraction unbound [12]: 0.018
CL (Liver microsomes [13]): 40 mL/min
bioavailability [14]: 92%
CL (Liver microsomes [15]): 2.5 L/min
Ki [16]: 1.4 nM
concentration at 6 h [17]: 30 ng/g
concentration at 1 h [18]: 288 ng/g
IC50 (Cytochrome P450 2C19): > 10000 nM
concentration at 2 h [19]: 244 ng/g
SMILES: CS(=O)(=O)NC[C@H]1CC[C@H](Nc2nc3c(s2)CCSc2ccccc2-3)CC1
IC50 [2]: > 10000 nM
